{
  "source": "ChEMBL document CHEMBL2417404",
  "about": "“Synthesis and structure-activity relationship (SAR) of 2-methyl-4-oxo-3-oxetanylcarbamic acid esters, a class of potent N-acylethanolamine acid amidase (NAAA) inhibitors” (J Med Chem, 2013)",
  "key": {"[1]": {"target": "T1, N-acylethanolamine-hydrolyzing acid amidase (Rattus norvegicus, UniProt Q5KTC7)", "T1 sequence (Q5KTC7 whole entry)": "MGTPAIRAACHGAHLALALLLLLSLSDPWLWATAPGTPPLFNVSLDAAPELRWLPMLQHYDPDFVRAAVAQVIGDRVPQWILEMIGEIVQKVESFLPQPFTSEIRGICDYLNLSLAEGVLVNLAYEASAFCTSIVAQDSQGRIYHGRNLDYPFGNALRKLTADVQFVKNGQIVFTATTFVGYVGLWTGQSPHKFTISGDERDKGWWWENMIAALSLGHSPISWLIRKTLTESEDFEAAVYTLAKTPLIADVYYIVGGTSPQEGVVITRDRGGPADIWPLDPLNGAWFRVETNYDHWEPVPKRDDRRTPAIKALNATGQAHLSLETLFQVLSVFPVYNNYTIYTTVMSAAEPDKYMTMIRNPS", "test": "Inhibition of Sprague Dawley rat lung native NAAA enzyme using heptadecenoylethanolamide as substrate preincubated for 30 mins followed by substrate addition measured after 30 mins by UPLC-MS analysis; call rule not given here", "summary_of_the_method": "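Native enzyme from lungs of male Sprague-Dawley rats (275-300 g). Lungs were homogenized in 20 mM Tris-HCl pH 7.4 with 0.32 M sucrose, spun at 800g, then the supernatant at 12000g. The pellet was freeze/thawed in PBS, and the final 105000g pellet was used. Protein (10 μg) was preincubated with compound or vehicle for 30 min at 37 °C in NaH2PO4/citrate buffer pH 4.5 with 0.1% Triton X-100 and 3 mM DTT. Then 50 μM substrate, 37 °C, 30 min, duplicates. Heptadecenoic acid quantified against heptadecanoic acid internal standard. IC50 by fixed-slope nonlinear regression.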"}, "[2]": {"target": "T2, Fatty-acid amide hydrolase 1 (Rattus norvegicus) (UniProt P97612)", "T2 sequence (whole entry)": "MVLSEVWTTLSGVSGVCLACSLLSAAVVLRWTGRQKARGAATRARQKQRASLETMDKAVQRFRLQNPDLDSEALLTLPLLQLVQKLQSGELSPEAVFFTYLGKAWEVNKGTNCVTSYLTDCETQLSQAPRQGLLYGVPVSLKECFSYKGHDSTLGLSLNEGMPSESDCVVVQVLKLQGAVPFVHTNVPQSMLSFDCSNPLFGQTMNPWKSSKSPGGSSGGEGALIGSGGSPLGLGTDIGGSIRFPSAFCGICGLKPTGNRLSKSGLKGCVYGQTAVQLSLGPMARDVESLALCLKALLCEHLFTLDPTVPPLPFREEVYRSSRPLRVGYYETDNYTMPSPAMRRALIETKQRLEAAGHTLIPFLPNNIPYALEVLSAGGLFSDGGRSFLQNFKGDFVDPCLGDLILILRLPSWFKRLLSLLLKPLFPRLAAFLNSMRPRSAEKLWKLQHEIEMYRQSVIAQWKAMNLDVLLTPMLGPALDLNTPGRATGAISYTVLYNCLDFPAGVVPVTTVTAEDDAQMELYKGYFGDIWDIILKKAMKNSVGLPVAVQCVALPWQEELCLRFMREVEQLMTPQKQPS", "test": "Inhibition of rat brain FAAH using [3H]anandamide as substrate preincubated at 10 uM for 10 mins followed by substrate addition by liquid scintillation counting", "summary_of_the_method": "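Rat brain homogenate (50 μg protein) was preincubated with compound for 10 min. Then 30 min at 37 °C with 1 μM cold AEA plus 0.6 nM [3H]AEA in 50 mM Tris pH 7.4 containing 0.05% fatty-acid-free BSA. Stopped with cold CHCl3/MeOH 1:1, and the aqueous phase was counted.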"}, "[3]": {"test": "Selectivity ratio of IC50 for rat NAAA to IC50 for human NAAA"}, "[4]": {"target": "T3, Acid ceramidase (Rattus norvegicus) (UniProt Q6P7S1)", "T3 sequence (whole entry)": "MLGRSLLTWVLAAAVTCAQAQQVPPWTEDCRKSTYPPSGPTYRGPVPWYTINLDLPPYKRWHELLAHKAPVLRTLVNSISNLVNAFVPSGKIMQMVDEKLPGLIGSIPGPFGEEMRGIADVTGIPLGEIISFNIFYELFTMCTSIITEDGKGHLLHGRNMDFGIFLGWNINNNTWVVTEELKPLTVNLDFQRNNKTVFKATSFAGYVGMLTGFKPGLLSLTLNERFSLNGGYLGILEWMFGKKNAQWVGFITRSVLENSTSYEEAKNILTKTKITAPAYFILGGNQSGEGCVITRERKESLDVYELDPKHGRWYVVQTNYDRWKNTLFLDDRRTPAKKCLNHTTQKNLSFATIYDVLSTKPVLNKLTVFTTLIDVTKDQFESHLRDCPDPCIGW", "test": "Inhibition of rat lung acid ceramidase overexpressed in HEK293 cells using N-Lauroyl ceramide as substrate preincubated at 10 uM for 30 mins followed by substrate addition by LC-MS analysis", "format": "cell-based", "summary_of_the_method": "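Enzyme (25 μg) from HEK293 cells overexpressing rat AC was preincubated with compound for 30 min at 37 °C in 100 mM NaH2PO4, 100 mM trisodium citrate, 0.1% Triton X-100, 3 mM DTT, pH 4.5. Then 100 μM N-lauroyl ceramide was added. Lauric acid (m/z 199) was measured by negative-ion LC-MS with heptadecanoic acid (m/z 269) as internal standard.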"}, "[5]": {"target": "T4, N-acylethanolamine-hydrolyzing acid amidase (Homo sapiens, UniProt Q02083)", "T4 sequence (Q02083 whole entry)": "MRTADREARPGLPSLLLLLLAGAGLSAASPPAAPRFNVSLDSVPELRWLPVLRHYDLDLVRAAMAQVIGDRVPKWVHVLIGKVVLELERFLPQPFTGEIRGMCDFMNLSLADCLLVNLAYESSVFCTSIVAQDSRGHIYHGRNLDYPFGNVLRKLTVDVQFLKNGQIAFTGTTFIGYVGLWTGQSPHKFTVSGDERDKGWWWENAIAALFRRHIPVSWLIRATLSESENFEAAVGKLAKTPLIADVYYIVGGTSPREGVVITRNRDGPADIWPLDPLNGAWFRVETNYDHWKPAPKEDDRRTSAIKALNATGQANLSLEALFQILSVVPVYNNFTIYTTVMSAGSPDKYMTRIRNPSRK", "test": "Inhibition of C-terminal His-6-tagged recombinant human spleen NAAA enzyme expressed in HEK293 cells", "format": "cell-based", "summary_of_the_method": "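Stable HEK293 clone (G418 selection) expressing h-NAAA; cell pellets sonicated, then membrane fraction prepared by centrifugation with a freeze/thaw step. 10 μg protein preincubated 30 min at 37 °C with inhibitor in citrate/phosphate buffer pH 4.5 (0.1% Triton X-100, 3 mM DTT). Duplicates then given 50 μM 10-cis-heptadecenoylethanolamide for 30 min at 37 °C. Heptadecenoic acid measured by UPLC-MS; IC50 from fixed-slope nonlinear regression.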"}},
  "data": [
    {"smiles": "CC(CCCCc1ccccc1)OC(=O)N[C@H]1C(=O)O[C@H]1C", "note": "(mixture of isomers)", "values": [
      {"measurement": "IC50", "setting": "[1]; read-out: IC50", "value": 29, "unit": "nM"}
    ]},
    {"smiles": "CCCCCOC(=O)N[C@H]1C(=O)O[C@H]1C", "values": [
      {"measurement": "IC50", "setting": "[1]; read-out: IC50", "value": 760, "unit": "nM"}
    ]},
    {"smiles": "C[C@@H]1OC(=O)[C@@H]1NC(=O)OCCCCCC1CCCCC1", "values": [
      {"measurement": "inhibition", "setting": "[2]", "value": "< 10", "unit": "%"},
      {"measurement": "Ratio IC50", "setting": "[3]", "value": 2},
      {"measurement": "inhibition", "setting": "[4]", "value": "< 10", "unit": "%"},
      {"measurement": "IC50", "setting": "[1]; read-out: IC50", "value": 13, "unit": "nM"}
    ]},
    {"smiles": "CC(CCCCc1ccccc1)OC(=O)N[C@H]1C(=O)O[C@H]1C", "note": "(single isomer, unassigned; diastereomer 2)", "values": [
      {"measurement": "IC50", "setting": "[1]; read-out: IC50", "value": 5100, "unit": "nM"}
    ]},
    {"smiles": "C[C@@H]1OC(=O)[C@@H]1NC(=O)OCc1cccc(-c2ccccc2)c1", "values": [
      {"measurement": "IC50", "setting": "[1]; read-out: IC50", "value": 23000, "unit": "nM"}
    ]},
    {"smiles": "C[C@@H]1OC(=O)[C@@H]1NC(=O)OCCCCCc1ccccc1", "values": [
      {"measurement": "inhibition", "setting": "[2]", "value": "< 10", "unit": "%"},
      {"measurement": "Ratio IC50", "setting": "[3]", "value": 2},
      {"measurement": "inhibition", "setting": "[4]", "value": "< 10", "unit": "%"}
    ]},
    {"smiles": "CC(C)C(CCCCc1ccccc1)OC(=O)N[C@H]1C(=O)O[C@H]1C", "note": "(single isomer, unassigned; diastereomer 2)", "values": [
      {"measurement": "IC50", "setting": "[1]; read-out: IC50", "value": 12200, "unit": "nM"}
    ]},
    {"smiles": "C[C@@H]1OC(=O)[C@@H]1NC(=O)OCCCc1ccccc1", "values": [
      {"measurement": "IC50", "setting": "[1]; read-out: IC50", "value": 90, "unit": "nM"}
    ]},
    {"smiles": "C[C@@H]1OC(=O)[C@@H]1N(C)C(=O)OCCCCCc1ccccc1", "values": [
      {"measurement": "IC50", "setting": "[1]", "value": "Not Active"}
    ]},
    {"smiles": "CC(C)C(CCCCc1ccccc1)OC(=O)N[C@H]1C(=O)O[C@H]1C", "note": "(stereo partly drawn)", "values": [
      {"measurement": "IC50", "setting": "[1]; read-out: IC50", "value": 80, "unit": "nM"}
    ]},
    {"smiles": "CCCCCCC[C@@H](C)OC(=O)N[C@H]1C(=O)O[C@H]1C", "values": [
      {"measurement": "IC50", "setting": "[1]; read-out: IC50", "value": 270, "unit": "nM"}
    ]},
    {"smiles": "C[C@@H]1OC(=O)[C@@H]1NC(=O)OCCCOCc1ccccc1", "values": [
      {"measurement": "IC50", "setting": "[5]", "value": 20, "unit": "nM"},
      {"measurement": "inhibition", "setting": "[2]", "value": "< 10", "unit": "%"},
      {"measurement": "Ratio IC50", "setting": "[3]", "value": 2},
      {"measurement": "inhibition", "setting": "[4]", "value": "< 10", "unit": "%"}
    ]},
    {"smiles": "C[C@@H]1OC(=O)[C@@H]1NC(=O)OCc1ccc(-c2ccccc2)cc1", "values": [
      {"measurement": "inhibition", "setting": "[2]", "value": "< 10", "unit": "%"},
      {"measurement": "inhibition", "setting": "[4]", "value": 30, "unit": "%"}
    ]},
    {"smiles": "CC(CCCCc1ccccc1)OC(=O)N[C@H]1C(=O)O[C@H]1C", "note": "(single isomer, unassigned; diastereomer 1)", "values": [
      {"measurement": "IC50", "setting": "[1]; read-out: IC50", "value": 18, "unit": "nM"}
    ]},
    {"smiles": "C[C@H]1OC(=O)[C@@H]1NC(=O)OCCCCCc1ccccc1", "values": [
      {"measurement": "IC50", "setting": "[1]; read-out: IC50", "value": 20, "unit": "nM"}
    ]},
    {"smiles": "CCCCCCCC(C)OC(=O)N[C@H]1C(=O)O[C@H]1C", "note": "(mixture of isomers)", "values": [
      {"measurement": "IC50", "setting": "[1]; read-out: IC50", "value": 60, "unit": "nM"}
    ]},
    {"smiles": "CCCCCCC[C@H](C)OC(=O)N[C@H]1C(=O)O[C@H]1C", "values": [
      {"measurement": "inhibition", "setting": "[2]", "value": 19, "unit": "%"},
      {"measurement": "Ratio IC50", "setting": "[3]", "value": 2},
      {"measurement": "inhibition", "setting": "[4]", "value": 45, "unit": "%"}
    ]}
  ]
}
